# Measurements reported in article PMC5901648 (Cancer, 2017).
# Where a name gives a salt, the structure may show the parent alone. Read-outs that look alike come from different tables or passages of the source.
# Columns and labels:
# HDAC = conditions: pan-HDACI; cited from earlier work
# [1] = in vivo studies; cited from earlier work
# [2] = Plasma pharmacokinetics of pracinostat; assay type: in vivo, human; conditions: for half-life / Tmax / AUC(0-inf) / Cmax: human, plasma; for AUC(0-inf): AUC0-inf
# Outline: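 The test compound was given orally at 10–120 mg to patients with hematologic malignancies. AUC0-inf was noncompartmental, t1/2 came from the terminal log-linear phase (≥3 last points), and Cmax/Tmax were read from the curves.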
# [3] = tested on: patients with advanced hematological malignancies; experiment: Efficacy; assay type: in vivo, human
# [4] = tested on: histone H3 acetylation (AcH3) in peripheral blood mononuclear cells; experiment: Pharmacodynamics: AcH3 levels in PBMCs; assay type: in vivo, human; conditions: ten subjects; maximal at 3 h post-dose; no dose-dependent increase
# [5] = tested on: patients with advanced solid tumors; conditions: cited from earlier work; for stable disease (SD) as best response, patients: advanced solid tumors
# [6] = tested on: patients with advanced hematological malignancies; experiment: Phase 1 dose escalation, safety and toxicity, Arm 1; conditions: human, in vivo
# [7] = cited from earlier work
# [8] = po, 40 mg, Day 15, 40 mg oral, n=5, mean±SD
# [9] = po, 40 mg, Day 1, 40 mg oral, n=6, mean±SD
# [10] = po, 60 mg, Day 1, 60 mg oral, n=3, mean±SD
# [11] = po, 60 mg, Day 15, 60 mg oral, n=3, mean±SD
# [12] = po, 80 mg, Day 1, 80 mg oral, n=3, mean±SD
# [13] = po, 80 mg, Day 15, 80 mg oral, n=3, mean±SD
# [14] = po, 100 mg, Day 1, 100 mg oral, n=3, mean±SD
# [15] = po, 100 mg, Day 15, 100 mg oral, n=3, mean±SD
# [16] = po, 120 mg, Day 1, 120 mg oral, n=6, mean±SD
# [17] = po, 120 mg, Day 15, 120 mg oral, n=2, mean
smiles,measurement,setting,value
"CCCCc1nc2cc(/C=C/C(=O)NO)ccc2n1CCN(CC)CC [Pracinostat, 3-[2-butyl-1-(2-diethylaminoethyl)-1H-benzoimidazol-5-yl]-N-hydroxyacrylami-hydrochloride]",potency relative to vorinostat,HDAC,about twice
same,increased half-life (t1/2) compared to vorinostat,[1],3.3 fold
same,increased oral bioavailability compared to vorinostat,[1],4.1 fold
same,accumulation between Day 1 and Day 15 following repeated dosing,[2]; 100-mg dose level,moderate accumulation
same,"plasma concentrations relative to IC50 for HDAC 1, 2, and 3",[2]; all dose levels,above the 50% inhibitory concentration (IC50)
same,half-life,"[2]; oral, 120 mg, prolonged t1/2 reaching, discussion summary",≤ 14 h
same,Tmax,"[2]; oral, range over dose levels, 40-120 mg, Days 1 and 15",0.8 to 1.3 h
same,half-life,"[2]; oral, mean t1/2, range over dose levels, 40-120 mg, Days 1 and 15",7 to 14.1 h
same,AUC(0-inf),[2]; [8],477 ± 191 ng·h/mL
same,Cmax,[2]; [9],84 ± 34 ng/mL
same,Cmax,[2]; [8],64 ± 19 ng/mL
same,Tmax,[2]; [9],1.1 ± 0.7 h
same,Tmax,[2]; [8],1.3 ± 0.7 h
same,half-life,"[2]; po, 40 mg, t1/2, Day 1, 40 mg oral, n=6, mean±SD",9.4 ± 3.5 h
same,half-life,"[2]; po, 40 mg, t1/2, Day 15, 40 mg oral, n=5, mean±SD",10.7 ± 2.3 h
same,AUC(0-inf),[2]; [10],948 ± 1140 ng·h/mL
same,AUC(0-inf),[2]; [11],766 ± 746 ng·h/mL
same,Cmax,[2]; [10],133 ± 117 ng/mL
same,Cmax,[2]; [11],118 ± 135 ng/mL
same,Tmax,[2]; [10],1 ± 0.5 h
same,Tmax,[2]; [11],0.8 ± 0.3 h
same,half-life,"[2]; po, 60 mg, t1/2, Day 1, 60 mg oral, n=3, mean±SD",12.1 ± 2.3 h
same,half-life,"[2]; po, 60 mg, t1/2, Day 15, 60 mg oral, n=3, mean±SD",11.8 ± 3.4 h
same,AUC(0-inf),[2]; [12],1050 ± 803 ng·h/mL
same,AUC(0-inf),[2]; [13],977 ± 459 ng·h/mL
same,Cmax,[2]; [12],189 ± 182 ng/mL
same,Cmax,[2]; [13],164 ± 122 ng/mL
same,Tmax,[2]; [12],1.3 ± 0.8 h
same,Tmax,[2]; [13],1.2 ± 0.3 h
same,half-life,"[2]; po, 80 mg, t1/2, Day 1, 80 mg oral, n=3, mean±SD",7 ± 1.1 h
same,half-life,"[2]; po, 80 mg, t1/2, Day 15, 80 mg oral, n=3, mean±SD",9.3 ± 4.1 h
same,AUC(0-inf),[2]; [14],1170 ± 347 ng·h/mL
same,AUC(0-inf),[2]; [15],1980 ± 682 ng·h/mL
same,Cmax,[2]; [14],187 ± 99 ng/mL
same,Cmax,[2]; [15],314 ± 143 ng/mL
same,Tmax,[2]; [14],1.2 ± 0.3 h
same,Tmax,[2]; [15],1 ± 0.5 h
same,half-life,"[2]; po, 100 mg, t1/2, Day 1, 100 mg oral, n=3, mean±SD",8.4 ± 1.1 h
same,half-life,"[2]; po, 100 mg, t1/2, Day 15, 100 mg oral, n=3, mean±SD",13.7 ± 5.6 h
same,AUC(0-inf),[2]; [16],1360 ± 725 ng·h/mL
same,AUC(0-inf),[2]; [17],757 ng·h/mL
same,Cmax,[2]; [16],202 ± 83 ng/mL
same,Cmax,[2]; [17],96 ng/mL
same,Tmax,[2]; [16],1.2 ± 0.4 h
same,Tmax,[2]; [17],1 h
same,half-life,"[2]; po, 120 mg, t1/2, Day 1, 120 mg oral, n=6, mean±SD",10.8 ± 3 h
same,half-life,"[2]; po, 120 mg, t1/2, Day 15, 120 mg oral, n=2, mean",14.1 h
same,effect of AZA administration on PK parameters for pracinostat,[2]; in vivo,not affected
same,PFS of responding AML patient,"[3]; 80 mg dose level, 11 cycles",362 days
same,PFS of responding AML patient,"[3]; 120 mg dose level, 8 cycles",197 days
same,progressive disease,[3]; 32 evaluable patients,31%
same,responders (CR or CCyR),[3]; 32 evaluable patients,6%
same,Median OS,[3]; 95% CI: 114.0- NA,362 days
same,patients who died,[3]; Thirteen patients of 44,30%
same,AcH3 levels in PBMCs,[4],increased across all dose levels
same,"stable disease (SD) as best response, patients",[5]; ref 12,32%
same,"stable disease (SD) as best response, patients",[5]; ref 13,21%
same,dose of early emergence of grade 3 TRAEs and DLTs,[5]; continuous 5-day dosing every 2 weeks,20 mg
same,"AEs leading to a dose-interruption, patients",[6],34%
same,"AEs leading to a dose-reduction, patients",[6],27%
same,"Anemia, treatment-related adverse event, All Grades",[6],5%
same,"Anemia, treatment-related adverse event, Grade ≥ 3",[6],5%
same,"Anorexia, treatment-related adverse event, All Grades",[6],23%
same,"Anorexia, treatment-related adverse event, Grade ≥ 3",[6],2%
same,"Constipation, treatment-related adverse event, All Grades",[6],5%
same,"Constipation, treatment-related adverse event, Grade ≥ 3",[6],0%
same,"Diarrhea, treatment-related adverse event, All Grades",[6],16%
same,"Diarrhea, treatment-related adverse event, Grade ≥ 3",[6],2%
same,"Elevated ALT, treatment-related adverse event, All Grades",[6],0%
same,"Elevated ALT, treatment-related adverse event, Grade ≥ 3",[6],0%
same,"Fatigue, treatment-related adverse event, All Grades",[6],41%
same,"Fatigue, treatment-related adverse event, Grade ≥ 3",[6],11%
same,"Infections, treatment-related adverse event, All Grades",[6],9%
same,"Infections, treatment-related adverse event, Grade ≥ 3",[6],9%
same,"Nausea, treatment-related adverse event, All Grades",[6],30%
same,"Nausea, treatment-related adverse event, Grade ≥ 3",[6],0%
same,"Neutropenia, treatment-related adverse event, All Grades",[6],2%
same,"Neutropenia, treatment-related adverse event, Grade ≥ 3",[6],2%
same,"QTc prolongation, treatment-related adverse event, All Grades",[6],7%
same,"QTc prolongation, treatment-related adverse event, Grade ≥ 3",[6],5%
same,"Thrombocytopenia, treatment-related adverse event, All Grades",[6],14%
same,"Thrombocytopenia, treatment-related adverse event, Grade ≥ 3",[6],11%
same,"Vomiting, treatment-related adverse event, All Grades",[6],14%
same,"Vomiting, treatment-related adverse event, Grade ≥ 3",[6],0%
same,"discontinuation of pracinostat due to an AE, patients",[6],25%
same,patients who experienced a grade ≥ 3 TRAE,[6],20%
same,patients who experienced at least 1 TRAE,[6],77%
same,pracinostat doses at which grade ≥ 3 thrombocytopenia was experienced,[6],≥ 80 mg
same,"DLTs, patients",[6]; 28 days,13%
same,doses at which DLTs occurred,[6]; 28 days,≥ 40 mg
same,recommended phase II dose (RP2D),"[6]; po, 28 days",60 mg
O=C(CCCCCCC(=O)Nc1ccccc1)NO [vorinostat],half-life,[7],1 to 2 h
